Measured values collected from several papers.
Each line is one published result; the experiments were not run side by side.

With `COc1c(N2C[C@@H]3CCCN[C@@H]3C2)c(F)cc2c(=O)c(C(=O)O)cn(C3CC3)c12` the MIC was over 4 mg/L (Haemophilus influenzae; microbial growth).
`O=c1c(O[C@@H]2O[C@H](CO)[C@H](O)[C@H](O)[C@H]2O)c(-c2ccc(O)c(O)c2)oc2cc(O)cc(O)c12` gave an IC50 of 142 µM (DPPH scavenging, absorbance; 30 min).
With `O=c1[nH]cnc2c1nnn2-c1cccc(Cl)c1` the IC50 was over 100 µM (Chikungunya virus; viral replication, luciferase; BHK-21; 16 h).
With `COc1c2ccoc2cc2oc(=O)ccc12` the IC50 was 23.4 µM (HEp-2; cell growth or viability, WST-1; 48 h).
`O=C1O[C@H]([C@@H](O)CO)C(O)=C1O` gave an IC50 of 10.2 µM (DPPH scavenging).
For `C[C@]12CCC(=O)C(O)=C1CC[C@@H]1[C@@H]2CC[C@]2(C)C(=O)CC[C@@H]12`, the IC50 was over 20 µM (FaDu; cell growth or viability; 72 h).
For `Cc1c2ccncc2c(C)c2c1[nH]c1ccccc12`, the IC50 was 0.44 µM (THP-1; TNF-α release, inhibitor, ELISA; 17 h, LPS-stimulated).
For `COc1c2c(cc3c1OCO3)[C@]13C=C[C@H](OC)C[C@@H]1[N@](C2)C[C@H]3OC(=O)c1ccc2ccccc2c1`, the IC50 was over 10 µM (SAOS-2; cell growth or viability, WST-1).
`O=C(Nc1ncc([N+](=O)[O-])s1)c1ccccc1O` gave an IC50 of 13.1 µM (Chikungunya virus; viral replication, luciferase; BHK-21; 16 h).
The IC50 of `COc1ccc(O)c(C(C)(C)C)c1` is reported as 10.1 mg/L (DPPH scavenging, absorbance).
For `COc1c(N2CCNC(C)C2)c(F)cc2c(=O)c(C(=O)O)cn(C3CC3)c12` (stereo not drawn), the MIC was over 4 mg/L (Haemophilus influenzae; microbial growth).
The IC50 of `O=C(Nc1ccc(O)cc1)c1ccccc1O` is reported as over 100 µM (Chikungunya virus; viral replication, luciferase; BHK-21; 16 h).
